Jurkat viability: cytotoxicity toward Jurkat T cells, primary screen, cytotoxicity control, cell-based, Jurkat E6.1, 60K MLSMR library; Jurkat E6.1 viability, ATP luminescence, 48 h; inhibition, % at 4 µM; hit rate 1.2% among 56,000;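 active means inhibition above the mean inhibition of all tested compounds plus 3 SD, cut at about 28% in these data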
HEK293 NFkB inh: inhibitors of PMA/ionomycin-induced NF-kB reporter, primary screen, antigen receptor NF-kB inhibitor project, cell-based, HEK-293 luciferase reporter, luminescence | inhibition, % at 3 µM | hit rate 0.21% among 62,000 | HEK-293 NF-kB luciferase reporter | AID 465, 2006;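 active means inhibition above the mean of all tested compounds plus 3 SD, cut at about 40% in these data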
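Timing: 1 h pretreatment, 16 h stimulation, 37 °C; system: HEK-293 cells with stable firefly luciferase reporter driven by four HIV NF-kB elements; doses: 3 µM once, 0.30% DMSO; measured by: luciferase luminescence; control set: DMSO and 10 µM reference inhibitor; repeats: single test; reagent: PMA plus ionomycin mix as NF-kB-activating stimulus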
SF1 activator: activators of human SF-1, primary screen, cell-based, CHO-K1, Gal4-SF-1 LBD, luciferase luminescence; hit rate 1.9% among 65,000; activation, % at 10 µM; Steroidogenic factor 1 (Homo sapiens), Q13285; CHO-K1 Gal4-SF-1 LBD luciferase reporter; % increase over DMSO SF-1-specific signal; AID 522, 2006;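 active means activation above the mean activation of all tested compounds plus 3 SD, cut at about 50% in these data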
Target sequence (Q13285 whole entry, looked up, the tested form may be a part): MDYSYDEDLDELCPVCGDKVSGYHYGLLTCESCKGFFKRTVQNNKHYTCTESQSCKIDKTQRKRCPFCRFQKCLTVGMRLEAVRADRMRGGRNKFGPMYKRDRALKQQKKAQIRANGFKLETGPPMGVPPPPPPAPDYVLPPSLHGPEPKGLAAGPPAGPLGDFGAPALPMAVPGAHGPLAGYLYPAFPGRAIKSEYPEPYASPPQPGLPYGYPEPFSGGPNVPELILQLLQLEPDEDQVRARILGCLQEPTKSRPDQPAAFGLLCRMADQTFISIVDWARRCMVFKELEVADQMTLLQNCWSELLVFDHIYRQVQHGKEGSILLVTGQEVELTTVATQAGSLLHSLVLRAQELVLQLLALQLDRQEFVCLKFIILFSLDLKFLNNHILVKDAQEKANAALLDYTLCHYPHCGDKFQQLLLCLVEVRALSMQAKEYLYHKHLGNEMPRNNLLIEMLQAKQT
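material = CHO-K1 cells with Gal4–hSF-1 LBD chimera plus Gal4-driven luciferase | compound = 10 µM single point, 1% DMSO | incubation = 20 h compound exposure at 37 °C after 1 h cell settling | measured by = SteadyLite luciferase luminescence | evaluation = percent activation relative to DMSO median and mock-transfected background | control set = DMSO negative control and −SF1 background wells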
RORa activator: activators of orphan receptor RORA, primary screen, cell-based, luminescence | activation, % at 10 µM | hit rate 1.5% among 65,000 | CHO-K1 Gal4-RORA LBD luciferase reporter; percent increase over mock-subtracted basal signal | AID 560, 2006 | Nuclear receptor ROR-alpha (Homo sapiens), P35398;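 active means activation above the mean of all tested compounds plus 3 SD, cut at about 49% in these data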
Hits are given with their value. The list is not random: actives were taken first. Their share in the collection is about 3.9%.

For Fc1ccccc1CSc1nnc(-c2cccs2)o1 the results were Jurkat viability inactive, HEK293 NFkB inh inactive, SF1 activator 92 and RORa activator 50.
CCC(C)N1CC23C=CC(O2)C(C(=O)OCc2ccccc2)C3C1=O (stereo unspecified) was read as HEK293 NFkB inh inactive, SF1 activator inactive and RORa activator inactive.
CCOC(=O)c1ccc(NC2OC(=O)c3ccccc32)cc1 (stereo unspecified) was read as Jurkat viability inactive, HEK293 NFkB inh inactive, SF1 activator inactive and RORa activator inactive.
Screening O=C(CN1C(=O)CCC1=O)Nc1nc(-c2nc3ccccc3s2)cs1 returned Jurkat viability inactive, HEK293 NFkB inh inactive, SF1 activator 106 and RORa activator 87.
Screening CC(C)Cn1c(SCC(=O)c2ccc(Cl)s2)nnc1-c1ccco1 returned Jurkat viability inactive, HEK293 NFkB inh inactive, SF1 activator inactive and RORa activator inactive.
Screening COC(=O)c1cccc(NC(=O)CSc2nc3cccnc3n2C)c1 returned Jurkat viability inactive, HEK293 NFkB inh inactive, SF1 activator inactive and RORa activator 81.5.
`Cc1cccnc1Nc1nc(-c2ccc(O)cc2O)cs1` gave Jurkat viability inactive, HEK293 NFkB inh inactive, SF1 activator 51 and RORa activator inactive.
Screening CCOC(=O)/C(C(C)=O)=C1\OC(=O)c2ccccc21 returned Jurkat viability inactive, HEK293 NFkB inh inactive, SF1 activator inactive and RORa activator inactive.
CCc1[nH]nc2c1C(c1ccc(Br)s1)C(C#N)=C(N)O2 (stereo unspecified) was read as SF1 activator inactive and RORa activator inactive.
For CCCCc1ccc(-c2nc(-c3ccncc3)no2)cc1 the results were HEK293 NFkB inh inactive, SF1 activator inactive and RORa activator 59.
For Cc1occc1C(=O)Nc1ccc2c(c1)CCC2 the results were Jurkat viability inactive, HEK293 NFkB inh inactive, SF1 activator 75 and RORa activator 55.
CC1=CS/C(=C(/C#N)C(=O)N2CCCCC2)N1c1ccccc1 was read as Jurkat viability inactive, HEK293 NFkB inh inactive, SF1 activator inactive and RORa activator inactive.
Screening O=C(Nc1nccs1)c1ccc(Cl)s1 returned Jurkat viability inactive, HEK293 NFkB inh inactive, SF1 activator 58 and RORa activator inactive.
Cc1ccc2[nH]c(=O)c(CN(Cc3ccco3)C(=O)c3ccncc3)cc2c1 was read as Jurkat viability 40.2, HEK293 NFkB inh inactive, SF1 activator inactive and RORa activator inactive.
`NC(=O)C1CCN(C(c2ccccc2Cl)c2nnnn2Cc2ccc3c(c2)OCO3)CC1` (stereo unspecified) gave Jurkat viability inactive, HEK293 NFkB inh inactive, SF1 activator inactive and RORa activator inactive.
O=C(Nc1nc(-c2nc3ccccc3s2)cs1)C1CC1 was read as Jurkat viability inactive, HEK293 NFkB inh inactive, SF1 activator inactive and RORa activator 51.
Cn1c(CSc2nc3ccccc3s2)nc2ccccc21 was read as Jurkat viability inactive, HEK293 NFkB inh inactive, SF1 activator 70.7 and RORa activator inactive.
`O=C1NC(c2cccs2)Nc2sc3c(c21)CCCC3` (stereo unspecified) gave Jurkat viability inactive, HEK293 NFkB inh inactive, SF1 activator 69.7 and RORa activator inactive.
Screening CC1=C(C(=O)OCc2ccc3c(c2)OCO3)C(c2ccc(F)cc2)NC(=O)N1 (stereo unspecified) returned Jurkat viability 84, HEK293 NFkB inh 45, SF1 activator inactive and RORa activator inactive.
COc1ccc(-c2nc3ccccc3s2)cc1O was read as Jurkat viability inactive, HEK293 NFkB inh inactive, SF1 activator inactive and RORa activator inactive.
Screening Cc1ccccc1NS(=O)(=O)c1ccc(OCC(=O)N2CCCC2)cc1 returned Jurkat viability inactive, HEK293 NFkB inh inactive, SF1 activator inactive and RORa activator inactive.
`OCCOCCNc1ncnc2c1cnn2-c1ccc(Cl)cc1` gave SF1 activator 64.1 and RORa activator inactive.
For COc1ccc(OCC(=O)Nc2cccc(OC)c2)cc1 the results were Jurkat viability inactive, HEK293 NFkB inh inactive, SF1 activator inactive and RORa activator inactive.
CCOC(=O)c1nc(S(C)(=O)=O)ncc1Cl was read as Jurkat viability 100.3, HEK293 NFkB inh inactive, SF1 activator inactive and RORa activator inactive.
Screening CC(C)(C)n1ncc2c(=O)n(CC(=O)Nc3ccccc3)cnc21 returned Jurkat viability inactive, HEK293 NFkB inh inactive, SF1 activator inactive and RORa activator inactive.
For COCCNc1ncnc2c1cnn2-c1ccc(Cl)cc1 the results were SF1 activator 68.0 and RORa activator 53.7.
Cc1cccc(OCCSc2cc(C)nc(N)n2)c1 was read as Jurkat viability inactive, HEK293 NFkB inh inactive, SF1 activator inactive and RORa activator inactive.
For CC(C)c1nc2sc3c(SCC(=O)NCc4ccco4)ncnc3c2c2c1CCC2 the results were HEK293 NFkB inh inactive, SF1 activator inactive and RORa activator inactive.
For NC(=O)C1(N2CCCCC2)CCN(Cc2ccccc2Cl)CC1 the results were Jurkat viability inactive, HEK293 NFkB inh inactive, SF1 activator inactive and RORa activator inactive.
`CC(C)(C)c1ccc(-c2nc(C#N)c(NCc3ccncc3)o2)cc1` gave Jurkat viability inactive, HEK293 NFkB inh inactive, SF1 activator 83 and RORa activator 60.
For Cc1cc(NC(=O)Cn2nc(-c3ccccc3F)ccc2=O)ccc1-n1cnnn1 the results were Jurkat viability inactive, HEK293 NFkB inh inactive, SF1 activator inactive and RORa activator inactive.
Cn1nnnc1SCC(=O)N1CCN(c2cccc(Cl)c2)CC1 was read as HEK293 NFkB inh inactive, SF1 activator inactive and RORa activator inactive.
`c1ccc(Nc2nc(-c3cccnc3)cs2)nc1` gave Jurkat viability inactive, HEK293 NFkB inh inactive, SF1 activator inactive and RORa activator 52.0.
For N#Cc1c(NCc2ccccc2)ccnc1NCc1cccnc1 the results were Jurkat viability 68.6, HEK293 NFkB inh inactive, SF1 activator inactive and RORa activator inactive.
CCOC(=O)N1CCN(C(=O)c2cn(CC)c3cc(N4CCN(C)CC4)c(F)cc3c2=O)CC1 was read as SF1 activator inactive and RORa activator inactive.
`Fc1ccccc1N1CCN(Cc2nc(-c3ccc(Cl)cc3Cl)no2)CC1` gave Jurkat viability inactive, HEK293 NFkB inh inactive, SF1 activator inactive and RORa activator inactive.
`CC(C)C(=O)Nc1ccc(NC(=O)c2ccccn2)cn1` gave HEK293 NFkB inh inactive, SF1 activator inactive and RORa activator 51.0.
Screening CCSc1nnc(Nc2ccccc2)s1 returned Jurkat viability inactive, HEK293 NFkB inh inactive, SF1 activator 54 and RORa activator inactive.
Cc1cc(C)cc(-n2nnc(C(=O)NCc3ccccc3)c2N)c1 was read as Jurkat viability inactive, HEK293 NFkB inh inactive, SF1 activator inactive and RORa activator inactive.
